Measurements taken from ChEMBL document CHEMBL1138354, “2-(2'-((dimethylamino)methyl)-4'-(fluoroalkoxy)-phenylthio)benzenamine derivatives as serotonin transporter imaging agents” (J Med Chem, 2007).

Tests used:
Lung [1] = assay: Biodistribution in iv dosed rat lungs after 30 mins; type: ADME, organism-based; details: in vivo, 0.5 h
How it was run: (§1)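 [18F]-labeled tracer was given to rats under isoflurane anesthesia: 0.2 ml sterile water with 1 mg/mL BSA and 10–100 μCi, into the femoral vein. Three rats per group. Animals were killed by cervical dislocation under anesthesia at the stated time. Organs were removed, weighed and counted. Uptake was calculated as percent dose against a 1% aliquot of the injected dose counted alongside.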

Nucleic Acid [2] = assay: Ratio of drug level in hypothalamus to cerebellum in rat after 30 mins; type: ADME, tissue-based; details: in vivo, 0.5 h
How it was run: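 Rats, 3 per group, given ¹⁸F tracer (10–100 μCi, 0.2 ml sterile water with 1 mg/mL BSA) into the femoral vein under isoflurane. Brain regions, including hypothalamus, striatum and cerebellum, dissected, weighed and counted. % dose/g calculated against a 1% diluted aliquot of the dose. Region/cerebellum ratio is region %dose/g divided by cerebellum %dose/g. SD of the ratio propagated from both means and SDs.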

Zone of skin [3] = assay: Biodistribution in iv dosed rat skin after 2 mins; type: ADME, organism-based; details: in vivo
Zone of skin [4] = assay: Biodistribution in iv dosed rat skin after 30 mins; type: ADME, organism-based; details: in vivo, 0.5 h
How it was run: (§2)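 Rats, 3 per group, under isoflurane. ¹⁸F tracer (10–100 μCi) in 0.2 ml sterile water with 1 mg/mL BSA injected into the femoral vein. Killed by cervical dislocation under anesthesia at the stated time. Organs removed, weighed and counted. % dose/organ calculated against counts of a 1% diluted aliquot of the injected dose.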

Zone of skin [5] = assay: Biodistribution in iv dosed rat skin after 60 mins; type: ADME, organism-based; details: in vivo, 1 h
Zone of skin [6] = assay: Biodistribution in iv dosed rat skin after 120 mins; type: ADME, organism-based; details: in vivo, 2 h; how it was run: as §2
Blood [7] = assay: Biodistribution in iv dosed rat blood after 2 mins; type: ADME, organism-based; details: in vivo; how it was run: as §1
Blood [8] = assay: Biodistribution in iv dosed rat blood after 30 mins; type: ADME, organism-based; details: in vivo, 0.5 h; how it was run: as §1
Blood [9] = assay: Biodistribution in iv dosed rat blood after 60 mins; type: ADME, organism-based; details: in vivo, 1 h; how it was run: as §1
Heart [10] = assay: Biodistribution in iv dosed rat heart after 2 mins; type: ADME, organism-based; details: in vivo; how it was run: as §1
Heart [11] = assay: Biodistribution in iv dosed rat heart after 120 mins; type: ADME, organism-based; details: in vivo, 2 h; how it was run: as §1
Heart [12] = assay: Biodistribution in iv dosed rat heart after 240 mins; type: ADME, organism-based; details: in vivo, 4 h; how it was run: as §1
Lung [13] = assay: Biodistribution in iv dosed rat lungs after 2 mins; type: ADME, organism-based; details: in vivo; how it was run: as §1
Lung [14] = assay: Biodistribution in iv dosed rat lungs after 60 mins; type: ADME, organism-based; details: in vivo, 1 h; how it was run: as §1
Liver [15] = assay: Biodistribution in iv dosed rat liver after 30 mins; type: ADME, organism-based; details: in vivo, 0.5 h; how it was run: as §1
Liver [16] = assay: Biodistribution in iv dosed rat liver after 240 mins; type: ADME, organism-based; details: in vivo, 4 h; how it was run: as §1
Spleen [17] = assay: Biodistribution in iv dosed rat spleen after 2 mins; type: ADME, organism-based; details: in vivo
Spleen [18] = assay: Biodistribution in iv dosed rat spleen after 30 mins; type: ADME, organism-based; details: in vivo, 0.5 h; how it was run: as §2
Spleen [19] = assay: Biodistribution in iv dosed rat spleen after 60 mins; type: ADME, organism-based; details: in vivo, 1 h
Spleen [20] = assay: Biodistribution in iv dosed rat spleen after 240 mins; type: ADME, organism-based; details: in vivo, 4 h
Kidney [21] = assay: Biodistribution in iv dosed rat kidney after 2 mins; type: ADME, organism-based; details: in vivo; how it was run: as §1
Kidney [22] = assay: Biodistribution in iv dosed rat kidney after 30 mins; type: ADME, organism-based; details: in vivo, 0.5 h; how it was run: as §1
Kidney [23] = assay: Biodistribution in iv dosed rat kidney after 60 mins; type: ADME, organism-based; details: in vivo, 1 h; how it was run: as §1
Kidney [24] = assay: Biodistribution in iv dosed rat kidney after 120 mins; type: ADME, organism-based; details: in vivo, 2 h; how it was run: as §1
Kidney [25] = assay: Biodistribution in iv dosed rat kidney after 240 mins; type: ADME, organism-based; details: in vivo, 4 h; how it was run: as §1
Muscle tissue [26] = assay: Biodistribution in iv dosed rat muscle after 60 mins; type: ADME, organism-based; details: in vivo, 1 h; how it was run: as §1
Muscle tissue [27] = assay: Biodistribution in iv dosed rat muscle after 120 mins; type: ADME, organism-based; details: in vivo, 2 h; how it was run: as §1
Muscle tissue [28] = assay: Biodistribution in iv dosed rat muscle after 240 mins; type: ADME, organism-based; details: in vivo, 4 h; how it was run: as §1
Bone [29] = assay: Biodistribution in iv dosed rat bone after 2 mins; type: ADME, organism-based, Bone element; details: in vivo; how it was run: as §1
Bone [30] = assay: Biodistribution in iv dosed rat bone after 30 mins; type: ADME, organism-based, Bone element; details: in vivo, 0.5 h; how it was run: as §1
Bone [31] = assay: Biodistribution in iv dosed rat bone after 60 mins; type: ADME, organism-based, Bone element; details: in vivo, 1 h; how it was run: as §1
Bone [32] = assay: Biodistribution in iv dosed rat bone after 120 mins; type: ADME, organism-based, Bone element; details: in vivo, 2 h; how it was run: as §1
Bone [33] = assay: Biodistribution in iv dosed rat bone after 240 mins; type: ADME, organism-based, Bone element; details: in vivo, 4 h; how it was run: as §1
Brain [34] = assay: Biodistribution in iv dosed rat brain after 2 mins; type: ADME, organism-based; details: in vivo; how it was run: as §1
Brain [35] = assay: Biodistribution in iv dosed rat brain after 60 mins; type: ADME, organism-based; details: in vivo, 1 h; how it was run: as §1
Brain [36] = assay: Biodistribution in iv dosed rat brain after 240 mins; type: ADME, organism-based; details: in vivo, 4 h; how it was run: as §1
Cortex = assay: Biodistribution in iv dosed rat cortex assessed as radioactivity after 240 mins; type: ADME, organism-based; details: in vivo, 4 h
How it was run: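 Rats received the [18F] tracer under isoflurane anesthesia: 0.2 ml sterile water with 1 mg/mL BSA and 10–100 μCi, into the femoral vein. Three rats per group. After cervical dislocation under anesthesia, the cortex was dissected, weighed and gamma-counted. Percent dose/g was calculated against a 100-fold diluted aliquot of the injected dose.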

Striatum [37] = assay: Biodistribution in iv dosed rat striatum assessed as radioactivity after 2 mins; type: ADME, organism-based; details: in vivo
Striatum [38] = assay: Biodistribution in iv dosed rat striatum assessed as radioactivity after 30 mins; type: ADME, organism-based; details: in vivo, 0.5 h
Striatum [39] = assay: Biodistribution in iv dosed rat striatum assessed as radioactivity after 240 mins; type: ADME, organism-based; details: in vivo, 4 h
Nucleic Acid [40] = assay: Ratio of drug level in hypothalamus to cerebellum in rat after 2 mins; type: ADME, tissue-based; details: in vivo
Nucleic Acid [41] = assay: Ratio of drug level in hypothalamus to cerebellum in rat assessed as radioactivity after 240 mins; type: ADME, tissue-based; details: in vivo, 4 h
Nucleic Acid [42] = assay: Ratio of drug level in hippocampus to cerebellum in rat assessed as radioactivity after 2 mins; type: ADME, tissue-based; details: in vivo
Nucleic Acid [43] = assay: Ratio of drug level in hippocampus to cerebellum in rat assessed as radioactivity after 30 mins; type: ADME, tissue-based; details: in vivo, 0.5 h
How it was run: (§3)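 Groups of three normal rats under isoflurane received the [18F] tracer (10–100 μCi in 0.2 ml sterile water containing 1 mg/mL BSA) into the femoral vein. They were killed by cervical dislocation under anesthesia at the stated time. Cortex, striatum, hippocampus, hypothalamus and cerebellum were dissected, weighed and gamma-counted. %dose/g was set against a 100-fold diluted dose aliquot, and each region was divided by cerebellum.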

Nucleic Acid [44] = assay: Ratio of drug level in hippocampus to cerebellum in rat assessed as radioactivity after 60 mins; type: ADME, tissue-based; details: in vivo, 1 h
Nucleic Acid [45] = assay: Ratio of drug level in hippocampus to cerebellum in rat assessed as radioactivity after 120 mins; type: ADME, tissue-based; details: in vivo, 2 h; how it was run: as §3
Nucleic Acid [46] = assay: Ratio of drug level in hippocampus to cerebellum in rat assessed as radioactivity after 240 mins; type: ADME, tissue-based; details: in vivo, 4 h
Nucleic Acid [47] = assay: Ratio of drug level in cortex to cerebellum in rat assessed as radioactivity after 2 mins; type: ADME, tissue-based; details: in vivo
Nucleic Acid [48] = assay: Ratio of drug level in cortex to cerebellum in rat assessed as radioactivity after 30 mins; type: ADME, tissue-based; details: in vivo, 0.5 h; how it was run: as §3
Nucleic Acid [49] = assay: Ratio of drug level in cortex to cerebellum in rat assessed as radioactivity after 60 mins; type: ADME, tissue-based; details: in vivo, 1 h
Nucleic Acid [50] = assay: Ratio of drug level in cortex to cerebellum in rat assessed as radioactivity after 120 mins; type: ADME, tissue-based; details: in vivo, 2 h; how it was run: as §3
Nucleic Acid [51] = assay: Ratio of drug level in striatum to cerebellum in rat assessed as radioactivity after 2 mins; type: ADME, tissue-based; details: in vivo
Nucleic Acid [52] = assay: Ratio of drug level in striatum to cerebellum in rat assessed as radioactivity after 30 mins; type: ADME, tissue-based; details: in vivo, 0.5 h; how it was run: as §3
Nucleic Acid [53] = assay: Ratio of drug level in striatum to cerebellum in rat assessed as radioactivity after 60 mins; type: ADME, tissue-based; details: in vivo, 1 h
Nucleic Acid [54] = assay: Ratio of drug level in striatum to cerebellum in rat assessed as radioactivity after 120 mins; type: ADME, tissue-based; details: in vivo, 2 h; how it was run: as §3
Nucleic Acid [55] = assay: Ratio of drug level in striatum to cerebellum in rat assessed as radioactivity after 240 mins; type: ADME, tissue-based; details: in vivo, 4 h
Lung [56] = assay: Biodistribution in iv dosed rat lungs after 120 mins; type: ADME, organism-based; details: in vivo, 2 h; how it was run: as §1
Lung [57] = assay: Biodistribution in iv dosed rat lungs after 240 mins; type: ADME, organism-based; details: in vivo, 4 h; how it was run: as §1
[58] = Partition coefficient, log P at pH 7.4; type: physicochemical; details: octanol/water

Compound: CN(C)Cc1cc(OCC[18F])ccc1Sc1ccccc1N
- Drug uptake (Lung [1]): 2.25 %ID
- Ratio (Nucleic Acid [2]): 3.79
- Drug uptake (Zone of skin [3]): 8.78 %ID
- Drug uptake (Zone of skin [4]): 8.66 %ID
- Drug uptake (Zone of skin [5]): 8.44 %ID
- Drug uptake (Zone of skin [6]): 4.32 %ID
- Drug uptake (Blood [7]): 11.86 %ID
- Drug uptake (Blood [8]): 4.74 %ID
- Drug uptake (Blood [9]): 3.1 %ID
- Drug uptake (Heart [10]): 0.95 %ID
- Drug uptake (Heart [11]): 0.09 %ID
- Drug uptake (Heart [12]): 0.04 %ID
- Drug uptake (Lung [13]): 13.21 %ID
- Drug uptake (Lung [14]): 1.4 %ID
- Drug uptake (Liver [15]): 4.24 %ID
- Drug uptake (Liver [16]): 2.26 %ID
- Drug uptake (Spleen [17]): 1.22 %ID
- Drug uptake (Spleen [18]): 0.65 %ID
- Drug uptake (Spleen [19]): 0.35 %ID
- Drug uptake (Spleen [20]): 0.09 %ID
- Drug uptake (Kidney [21]): 7.93 %ID
- Drug uptake (Kidney [22]): 4.56 %ID
- Drug uptake (Kidney [23]): 4.04 %ID
- Drug uptake (Kidney [24]): 2.66 %ID
- Drug uptake (Kidney [25]): 1.94 %ID
- Drug uptake (Muscle tissue [26]): 8.24 %ID
- Drug uptake (Muscle tissue [27]): 4.24 %ID
- Drug uptake (Muscle tissue [28]): 2.28 %ID
- Drug uptake (Bone [29]): 8.67 %ID
- Drug uptake (Bone [30]): 7.11 %ID
- Drug uptake (Bone [31]): 4.87 %ID
- Drug uptake (Bone [32]): 2.92 %ID
- Drug uptake (Bone [33]): 3.3 %ID
- Drug uptake (Brain [34]): 1.84 %ID
- Drug uptake (Brain [35]): 1.21 %ID
- Drug uptake (Brain [36]): 0.18 %ID
- Drug uptake (Cortex): 0.07 % ID/g
- Drug uptake (Striatum [37]): 1.01 % ID/g
- Drug uptake (Striatum [38]): 0.8 % ID/g
- Drug uptake (Striatum [39]): 0.08 % ID/g
- Ratio (Nucleic Acid [40]): 1.28
- Ratio (Nucleic Acid [41]): 6.58
- Ratio (Nucleic Acid [42]): 1.19
- Ratio (Nucleic Acid [43]): 2.59
- Ratio (Nucleic Acid [44]): 3.75
- Ratio (Nucleic Acid [45]): 3.71
- Ratio (Nucleic Acid [46]): 2.14
- Ratio (Nucleic Acid [47]): 1.53
- Ratio (Nucleic Acid [48]): 3.26
- Ratio (Nucleic Acid [49]): 4.78
- Ratio (Nucleic Acid [50]): 4.6
- Ratio (Nucleic Acid [51]): 1.22
- Ratio (Nucleic Acid [52]): 2.69
- Ratio (Nucleic Acid [53]): 3.87
- Ratio (Nucleic Acid [54]): 3.85
- Ratio (Nucleic Acid [55]): 2.72
- Drug uptake (Lung [56]): 0.53 %ID
- Drug uptake (Lung [57]): 0.33 %ID
- logD [58]: 2.15
